The nature of data set [1]: Ratio of TC50 value to the IC50 value measured on rhinovirus-14 by using CPE/XTT assay. In kind it is functional. The procedure, abridged: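 Cytopathic-effect assay run per an earlier method, except that surviving host cells were quantified by XTT reduction instead of crystal violet staining. General cellular toxicity was taken as TC50, and the ratio was TC50 divided by IC50. No-drug controls received 0.1% DMSO.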
On the technique in general: Tetrazolium dyes change colour on reduction, which living cells bring about.

Data set [2] in a line: Compound was measured for inhibition on Human Rhinovirus-14 by using CPE/XTT assay (Antiviral activity). The data set is classed as functional, Human rhinovirus sp. An outline of the steps:
(§1)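 CPE assay run per an earlier protocol, except that surviving host cells were quantified with XTT as substrate rather than crystal violet staining. The same assay gave the cellular toxicity TC50. Control samples without drug received 0.1% DMSO.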

A short description of data set [3]: Compound was evaluated for cellular toxicity in on Human Rhinovirus-14 by using CPE/XTT assay (cytopathic effect assay). The conditions noted are these: human rhinovirus sp.; read-out: TC50 (the source's name). The procedure, abridged:
as §1

Data set [4] can be described thus: Compound was measured for inhibition on Human Rhinovirus-14 by using PRA assay (Antiviral activity). The data set is classed as functional, Human rhinovirus sp. An outline of the steps:
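H-HeLa cells grown in 60-mm dishes at 37 °C in MEM with 10% newborn calf serum and 1% nonessential amino acids. Overlay contained varied compound concentrations. Incubated 35 °C for 48 h, fixed with 10% formalin, stained with 0.5% crystal violet, plaques counted. Duplicate wells averaged vs DMSO controls. IC50 (50% plaque inhibition) by Reed-Muench from linear region of the curve.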

This note sets out measurements from ChEMBL document CHEMBL1132202, “2-Amino-3-substituted-6-[(E)-1-phenyl-2-(N-methylcarbamoyl)vinyl]imid azo[1,2-a]pyridines as a novel class of inhibitors of human rhinovirus: stereospecific synthesis and antiviral activity” (J Med Chem, 1999).

In brackets after ≈: the same amount, converted by molar mass.

Regarding `CNC(=O)/C=C(\c1ccccc1)c1ccc2nc(N)c(SC(C)C)n2c1`, the TC50/IC50 in data set [1] amounted to 48. Moreover, the IC50 in data set [2] stood at 0.21 µg/mL (≈ 0.573 µM); in data set [4], 0.17 µg/mL (≈ 0.464 µM). In addition, the CC50 in data set [3] was determined as 10 µg/mL (≈ 27.3 µM).

On to `CNC(=O)/C=C(\c1ccccc1)c1ccc2nc(N)c(I)n2c1`, for which the IC50 in data set [4] was above 3.2 µg/mL.

In turn, `CNC(=O)/C=C(\c1ccccc1)c1ccc2nc(N)cn2c1` registered an IC50 in data set [4] above 10 µg/mL.

Consider `CNC(=O)/C=C(\c1ccccc1)c1ccc2nc(N)c(-c3ccc(F)cc3C(F)(F)F)n2c1`, for which the TC50/IC50 in data set [1] is listed as above 21. The IC50 was 0.48 µg/mL (≈ 1.06 µM) in data set [2] and 0.44 µg/mL (≈ 0.968 µM) in data set [4]. The CC50 in data set [3] was above 10 µg/mL.

In the case of `CNC(=O)/C=C(\c1ccccc1)c1ccc2nc(N)c(S(=O)(=O)C(C)C)n2c1`, the IC50 in data set [4] was 0.64 µg/mL (≈ 1.61 µM).

Consider `CNC(=O)/C=C(\c1ccccc1)c1ccc2nc(N)c(-c3cc(F)ccc3F)n2c1`, for which the TC50/IC50 in data set [1] amounted to 30. Moreover, the IC50 in data set [2] turned out to be 0.16 µg/mL (≈ 0.396 µM); in data set [4] it was 0.18 µg/mL (≈ 0.445 µM). Further, in data set [3], the CC50 was found to be 4.87 µg/mL (≈ 12 µM).

In the case of `CNC(=O)/C=C(\c1ccccc1)c1ccc2nc(N)c(-c3ccccc3)n2c1`, the TC50/IC50 in data set [1] came out at 17. In addition, the figures for the half-inhibitory concentration (IC50) in data set [2] and in data set [4] were 0.3 µg/mL (≈ 0.814 µM) and 0.27 µg/mL (≈ 0.733 µM), respectively. Besides, the CC50 in data set [3] amounted to 5.03 µg/mL (≈ 13.7 µM).

As for `CNC(=O)/C=C(\c1ccccc1)c1ccc2nc(N)c(-c3ccc(F)c(F)c3F)n2c1`, in data set [1], the TC50/IC50 is 33. Moreover, the IC50 in data set [2] stood at 0.21 µg/mL (≈ 0.497 µM); in data set [4], 0.17 µg/mL (≈ 0.402 µM). In addition, in data set [3], the CC50 was found to be 6.98 µg/mL (≈ 16.5 µM).

What is called IC50 is the concentration at which inhibition is half-maximal. Low values mean greater potency in that assay, high ones weaker potency in that assay.
